In ChEMBL document CHEMBL3272356, “Adriamycin analogs. Periodate oxidation of adriamycin” (J Med Chem, 1976):
pEC50: −log10 of the molar value. Calls of active or inactive are those of the source. The calls are words filed in the database; no cut-off is given here.

Legend:
[1] = test system: Calf thymus DNA; assay: Binding affinity to calf thymus DNA assessed as increase in melting temperature at 1.63 x 10^-5 M by UV spectrophotometric analysis; assay type: nucleic-acid assay; settings: Bos taurus
[2] = test system: P388; assay: Antitumor activity against mouse P388 cells allografted in mouse assessed as increase in survival time at 3.12 mg/kg, ip qd administered for 9 days relative to control; assay type: functional; settings: route intraperitoneal
[3] = test system: L1210; assay: Inhibition of DNA synthesis in mouse L1210 cells preincubated for 3 hrs followed by [3H]-thymidine addition measured after 1 hr by scintillation spectrometric analysis; assay type: functional; settings: read-out: ED50 (the source's name)
How it was run: (§1)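 L1210 suspension at 2 × 10^6/ml in 1640 medium with 10% fetal calf serum and 20 mM HEPES, pH 7.2. Drug tested at 100 to 0.100 µM in half-log steps, 3 h at 37° with shaking. Pulse 1 h with 0.5 µCi/ml [3H]thymidine (DNA) or [3H]uridine (RNA). TCA-precipitable counts expressed as % of control; ED50 read from the points bracketing 50%, with the bracketing assays repeated.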

[4] = test system: Mus musculus; assay: Acute toxicity in mouse allografted with mouse P388 cells assessed as survival less than 5 days at 1.56 to 75 mg/kg, ip qd; assay type: organism-based; design: dose 1.56-75 mg/kg, route intraperitoneal; settings: in vivo, 120 h
How it was run: (§2)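 BDF or CDF mice were implanted ip with 10^6 P-388 lymphocytic leukemia cells on day 0 and dosed ip on days 1-9. Acute toxic drug deaths were scored as survival of less than 5 days after the start of treatment. Testing was done by the NCI Drug Research and Development Program.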

[5] = test system: P388; assay: Antitumor activity against mouse P388 cells allografted in mouse assessed as increase in survival time at 25 mg/kg, ip qd administered for 9 days relative to control; assay type: functional; settings: route intraperitoneal
[6] = test system: P388; assay: Antitumor activity against mouse P388 cells allografted in mouse assessed as increase in survival time at 6.25 mg/kg, ip qd administered for 9 days relative to control; assay type: functional; settings: route intraperitoneal
[7] = test system: Calf thymus DNA; assay: Binding affinity to calf thymus DNA assessed as bathochromatic shift at 1:1 to 16:1 compound to DNA ratio by UV-visible spectra analysis; assay type: nucleic-acid assay; settings: Bos taurus
How it was run: (§3)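 Calf thymus DNA stock sonicated on ice to limit precipitation of the complex. DNA concentration was taken from the supplier's phosphorus content. UV-visible spectra were recorded.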

[8] = test system: Calf thymus DNA; assay: Binding affinity to calf thymus DNA assessed as decrease in absorptivity of visible maxima of compound at 1:1 to 16:1 compound to DNA ratio by UV-visible spectra analysis; assay type: nucleic-acid assay; settings: Bos taurus; how it was run: as §3
[9] = test system: L1210; assay: Inhibition of RNA synthesis in mouse L1210 cells preincubated for 3 hrs followed by [3H]-uridine addition measured after 1 hr by scintillation spectrometric analysis; assay type: functional; settings: read-out: ED50 (the source's name); how it was run: as §1
[10] = test system: P388; assay: Antitumor activity against mouse P388 cells allografted in mouse assessed as increase in survival time at 75 mg/kg, ip qd administered for 9 days relative to control; assay type: functional; settings: route intraperitoneal
[11] = test system: P388; assay: Antitumor activity against mouse P388 cells allografted in mouse assessed as increase in survival time at 12.5 mg/kg, ip qd administered for 9 days relative to control; assay type: functional; settings: route intraperitoneal
[12] = test system: P388; assay: Antitumor activity against mouse P388 cells allografted in mouse assessed as increase in survival time at 1.56 mg/kg, ip qd administered for 9 days relative to control; assay type: functional; settings: route intraperitoneal
[13] = test system: P388; assay: Antitumor activity against mouse P388 cells allografted in mouse assessed as increase in survival time at 50 mg/kg, ip qd administered for 9 days relative to control; assay type: functional; settings: route intraperitoneal
[14] = test system: L1210; assay: Inhibition of DNA synthesis in mouse L1210 cells at < 100 uM preincubated for 3 hrs followed by [3H]-thymidine addition measured after 1 hr by scintillation spectrometric analysis; assay type: functional, cell-based; how it was run: as §1
[15] = test system: L1210; assay: Inhibition of RNA synthesis in mouse L1210 cells at < 100 uM preincubated for 3 hrs followed by [3H]-uridine addition measured after 1 hr by scintillation spectrometric analysis; assay type: functional, cell-based; how it was run: as §1
[16] = test system: P388; assay: Antitumor activity against mouse P388 cells allografted in mouse assessed as increase in survival time at 0.12 mg/kg, ip qd administered for 9 days relative to control; assay type: functional; settings: route intraperitoneal
[17] = test system: P388; assay: Antitumor activity against mouse P388 cells allografted in mouse assessed as increase in survival time at 0.06 mg/kg, ip qd administered for 9 days relative to control; assay type: functional; settings: route intraperitoneal
[18] = test system: P388; assay: Antitumor activity against mouse P388 cells allografted in mouse assessed as increase in survival time at 1 mg/kg, ip qd administered for 9 days relative to control; assay type: functional; settings: route intraperitoneal
[19] = test system: P388; assay: Antitumor activity against mouse P388 cells allografted in mouse assessed as increase in survival time at 0.5 mg/kg, ip qd administered for 9 days relative to control; assay type: functional; settings: route intraperitoneal
[20] = test system: P388; assay: Antitumor activity against mouse P388 cells allografted in mouse assessed as increase in survival time at 2 mg/kg, ip qd administered for 9 days relative to control; assay type: functional; settings: route intraperitoneal
[21] = test system: P388; assay: Antitumor activity against mouse P388 cells allografted in mouse assessed as increase in survival time at 0.25 mg/kg, ip qd administered for 9 days relative to control; assay type: functional; settings: route intraperitoneal
[22] = test system: P388; assay: Antitumor activity against mouse P388 cells allografted in mouse assessed as change in survival time at 4 mg/kg, ip qd administered for 9 days relative to control; assay type: functional; settings: route intraperitoneal
[23] = test system: Calf thymus DNA; assay: Binding affinity to calf thymus DNA assessed as increase in melting temperature at 2 x 10^-5 M by UV spectrophotometric analysis; assay type: nucleic-acid assay; settings: Bos taurus
[24] = test system: Mus musculus; assay: Acute toxicity in mouse allografted with mouse P388 cells assessed as survival less than 5 days at 0.06 to 4 mg/kg, ip qd; assay type: organism-based; design: dose 0.06-4 mg/kg, route intraperitoneal; settings: in vivo, 120 h; how it was run: as §2
[25] = test system: Calf thymus DNA; assay: Binding affinity to calf thymus DNA assessed as increase in melting temperature at 2.1 x 10^-5 M by UV spectrophotometric analysis; assay type: nucleic-acid assay; settings: Bos taurus
[26] = test system: Mus musculus; assay: Acute toxicity in mouse allografted with mouse P388 cells assessed as survival less than 5 days at 1.56 to 50 mg/kg, ip qd; assay type: organism-based; design: dose 1.56-50 mg/kg, route intraperitoneal; settings: in vivo, 120 h; how it was run: as §2
[27] = test system: Calf thymus DNA; assay: Binding affinity to calf thymus DNA assessed as increase in melting temperature at 1.54 x 10^-5 M by UV spectrophotometric analysis; assay type: nucleic-acid assay; settings: Bos taurus

COC(=O)[C@]1(O)Cc2c(O)c3c(c(O)c2[C@@H](O[C@H]2C[C@H](N)[C@H](O)[C@H](C)O2)C1)C(=O)c1c(OC)cccc1C3=O.Cl
ΔTm [1]: 12.6 °C
T/C [2]: 103
pEC50 [3]: 5.70
Activity [4]: Non-toxic
T/C [5]: 115
T/C [6]: 108
Activity [7]: Active
Activity [8]: Active
pEC50 [9]: 6.05
T/C [10]: 141
T/C [11]: 112
T/C [12]: 107
T/C [13]: 125

COc1cccc2c1C(=O)c1c(O)c3c(c(O)c1C2=O)C[C@@](O)(C(=O)O)C[C@@H]3O
inhibition [14]: inactive
inhibition [15]: inactive

COC(=O)[C@]1(O)Cc2c(O)c3c(c(O)c2[C@@H](O)C1)C(=O)c1c(OC)cccc1C3=O
inhibition [14]: inactive
inhibition [15]: inactive

COc1cccc2c1C(=O)c1c(O)c3c(c(O)c1C2=O)C[C@@](O)(C(C)=O)C[C@@H]3O[C@H]1C[C@H](N)[C@H](O)[C@H](C)O1 [DAUNORUBICIN]
T/C [16]: 130
T/C [17]: 112
T/C [18]: 157
pEC50 [3]: 6.52
T/C [19]: 150
T/C [20]: 150
T/C [21]: 142
Activity [7]: Active
Activity [8]: Active
T/C [22]: 96
pEC50 [9]: 6.52
ΔTm [23]: 16.8 °C
Activity [24]: Non-toxic

COc1cccc2c1C(=O)c1c(O)c3c(c(O)c1C2=O)C[C@@](O)(C(=O)CO)C[C@@H]3O[C@H]1C[C@H](N)[C@H](O)[C@H](C)O1 [DOXORUBICIN]
T/C [16]: 156
T/C [17]: 139
T/C [18]: 212
pEC50 [3]: 6.10
T/C [19]: 182
ΔTm [25]: 17.8 °C
T/C [21]: 162
Activity [7]: Active
Activity [8]: Active
T/C [22]: 71
pEC50 [9]: 6.05
Activity [24]: Non-toxic

COc1cccc2c1C(=O)c1c(O)c3c(c(O)c1C2=O)C[C@@](O)(C(=O)O)C[C@@H]3O[C@H]1C[C@H](N)[C@H](O)[C@H](C)O1.Cl
T/C [2]: 107
pEC50 [3]: < 4.00
T/C [5]: 163
Activity [26]: Non-toxic
T/C [6]: 142
Activity [7]: Active
Activity [8]: Active
pEC50 [9]: 4.19
T/C [11]: 151
T/C [12]: 100
T/C [13]: 151
ΔTm [27]: 2.6 °C
